Only some compounds are listed: those with a hit (about 1.8% of all), similar ones and a draw of the others.
M4 ag – human M4 muscarinic receptor agonists, primary screen, CHO-K1 cells, Fluo-8 calcium fluorescence. activation, % at 3 µM. 0.14% of 360,000 active. AID 624127, 2012. Muscarinic acetylcholine receptor M4 (Homo sapiens), P08173. CHO-K1 hM4/Gqi5; vehicle 0%, full acetylcholine response 100%;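 active = activation above the run mean over all test wells plus 3 SD, cut at about 32% in these data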;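 note: peak over basal fluorescence ratio per well then scaled between controls; 0% = DMSO wells and 100% = acetylcholine at EC100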
M5 antag – human M5 muscarinic receptor antagonists, primary screen, CHO cells, Fluo-8 calcium fluorescence; inhibition, % at 3 µM; AID 624040, 2012; 0.59% of 360,000 active; CHO-hM5 cells, ACh EC80; Muscarinic acetylcholine receptor M5 (Homo sapiens), P08912;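 active = inhibition above a per-plate cutoff, the mean of that plate's test compounds plus 3 SD, cut at about 27% in these data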;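 note: 0% = acetylcholine EC80 with DMSO and 100% = DMSO without agonist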
Target sequence (P08912 whole entry, looked up): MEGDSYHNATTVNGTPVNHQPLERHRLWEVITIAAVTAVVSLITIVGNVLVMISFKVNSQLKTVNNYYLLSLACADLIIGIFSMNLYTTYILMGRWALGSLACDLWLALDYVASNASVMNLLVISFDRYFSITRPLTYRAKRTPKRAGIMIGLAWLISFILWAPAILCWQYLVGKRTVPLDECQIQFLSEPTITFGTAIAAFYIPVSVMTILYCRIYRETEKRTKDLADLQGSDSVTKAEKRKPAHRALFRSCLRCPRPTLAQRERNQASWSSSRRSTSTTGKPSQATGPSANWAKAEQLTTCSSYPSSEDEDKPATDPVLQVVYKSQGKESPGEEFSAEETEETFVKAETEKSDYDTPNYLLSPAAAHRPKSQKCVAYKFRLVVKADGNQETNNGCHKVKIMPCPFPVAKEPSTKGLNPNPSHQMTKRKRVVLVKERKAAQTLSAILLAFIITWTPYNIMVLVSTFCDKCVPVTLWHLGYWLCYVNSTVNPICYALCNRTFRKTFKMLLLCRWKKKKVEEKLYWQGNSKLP
M4 PAM – human M4 muscarinic receptor positive allosteric modulators, primary screen, CHO-K1 cells, Fluo-8 calcium fluorescence. AID 624126, 2012. 0.4% of 360,000 active. Muscarinic acetylcholine receptor M4 (Homo sapiens), P08173. activation, % at 3 µM. CHO-K1 hM4/Gqi5, ACh EC20; 0% = ACh EC20, 100% = maximal ACh;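 active = activation above its plate's cutoff, the mean activation of sample wells plus 3 SD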
M5 PAM – human M5 muscarinic receptor positive allosteric modulators, primary screen, CHO-K1 cells, Fluo-8 calcium fluorescence. 0.3% of 360,000 active. Muscarinic acetylcholine receptor M5 (Homo sapiens), P08912. activation, % at 3 µM. CHO-K1 hM5, ACh EC20 PAM; 0% = ACh EC20, 100% = ACh EC100;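 active = activation above the run cutoff, the mean activation of all test compounds plus 3 SD, cut at about 18% in these data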
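system = human M5 receptor in CHO-K1 cells | compound = one concentration, 3 µM final (nominal) | schedule = Post-acetylcholine fluorescence recording 140 s | signal = Fluo-8 calcium dye fluorescence, kinetic read | benchmarks = low control EC20 acetylcholine (0%), high control EC100 acetylcholine (100%) | repeats = singlicate, one well per test compound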
M4 antag – human M4 muscarinic receptor antagonists, primary screen, CHO cells, Fluo-8 calcium fluorescence | 0.73% of 360,000 active | CHO-hM4 cells, ACh EC80 | inhibition, % at 3 µM | Muscarinic acetylcholine receptor M4 (Homo sapiens), P08173;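 active = inhibition above its plate's cutoff, the mean inhibition of sample wells plus 3 SD, cut at about 27% in these data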;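 note: 0% = acetylcholine EC80 with DMSO and 100% = DMSO without agonist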
CHRM5 agonist – human M5 muscarinic receptor agonists, primary screen, CHO-K1 cells, Fluo-8 calcium fluorescence; Muscarinic acetylcholine receptor M5 (Homo sapiens), P08912; CHO-K1 hM5 cells; 0% DMSO wells, 100% maximal acetylcholine response; activation, % at 3 µM; 0.19% of 360,000 active; AID 624037, 2012;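 active = activation above the run's mean over test compounds plus 3 SD, cut at about 23% in these data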;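 note: signal is peak over basal fluorescence ratio across the kinetic read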
Numbers without * were called inactive.

SMILES | M4 ag | M5 antag | M4 PAM | M5 PAM | M4 antag | CHRM5 agonist
CC1(C)CC(=O)C=C(c2n[nH]nc2-c2ccc(F)c(F)c2)C1 | 0 | 6 | 3 | 0 | -14 | 1
Cc1ccccc1OCC(=O)NCCCNC(=O)c1ccccn1 | 1 | -3 | 16* | 4 | -15 | -2
NC(=O)N/N=C/c1c(F)cccc1F | 1 | 11 | 23* | -3 | -2 | -1
CCN(CC)CCN(Cc1cc2cccc(C)c2[nH]c1=O)C(=S)Nc1ccccc1 | 1 | 58* | -9 | -31 | 4 | 63*
O=C(COC(=O)C1CC1)NCCc1ccc(Cl)cc1 | 0 | 5 | 3 | 1 | 4 | 1
C#CCOCCOCCOCCNc1nc(N2CCN(C(=O)CCCCCCCCCCNC(=O)[C@@H](CCSC)n3cc(CCO)nn3)CC2)nc(N2CCN(C(=O)CCCCCCCCCCNC(=O)[C@@H]([C@H](C)O)n3cc(C)nn3)CC2)n1 | 3 | 27* | -5 | -8 | 12 | 2
OCCC1CN(Cc2ccncc2)CCN1C1CCCC1 (stereo unspecified) | 0 | 2 | -5 | -3 | -2 | -4
COc1ccc(N2C(=O)CSC23C(=O)N2CCCc4cccc3c42)cc1 (stereo unspecified) | 1 | 52* | -28 | -18 | 75* | -6
COc1cc(/C=C2\SC(N)=NC2=O)cc(Br)c1O | 7 | -7 | -7 | -10 | -1 | 24*
COc1ccc(C(=O)c2ccc(Br)cc2)cc1 | -1 | -7 | 6 | 0 | -6 | -1
Cc1c([C@@H]2C[C@H]3CN(Cc4cccc(Cl)c4)C(=O)[C@]34CCCN24)cnn1C | 3 | 3 | -6 | -4 | -1 | -1
CCCn1c(=O)n(C)c(=O)c2c(SCC(=O)NC34CC5CC(CC(C5)C3)C4)nc(CC(C)C)nc21 | 0 | -9 | 1 | 4 | 1 | 0
Cc1cc(/C=C2\SC(=S)N(Cc3ccco3)C2=O)c(C)n1-c1ccccc1 | 2 | 6 | -1 | 22* | 2 | 12
CC(=O)Nc1ccc(Nc2ccccc2)cc1 | 2 | -2 | 15 | 3 | -4 | 1
COc1ccc(NS(=O)(=O)c2ccc(C(=O)N3CCC(C)CC3)cc2)cc1 | 27 | 13 | -9 | -21 | -5 | 39*
COc1ccccc1N1CCN(S(=O)(=O)CCNC(=O)c2cccs2)CC1 | 3 | 23 | 7 | -4 | 3 | 1
CCN(CC)CCCn1c2c(c(SCC(=O)Nc3ccc(OC(F)(F)F)cc3)nc1=O)CCC2 | 2 | -2 | -6 | 0 | 1 | -6
OCc1ccnc2c(O)cccc12 | 1 | 1 | 7 | 22* | 1 | 0
COc1cc(OC)cc(OC(=O)C2CCN(C3=NS(=O)(=O)c4ccccc43)CC2)c1 | 7 | 11 | 7 | -1 | -5 | 2
O=C(O)c1c[nH]c2c([N+](=O)[O-])cccc2c1=O | 0 | -1 | -4 | 8 | 9 | 2
N#Cc1cc2ccccc2nc1SCc1ccccn1 | 52* | 17 | -13 | -17 | 6 | 18
O=C(NCc1ccccc1)NC1(C(=O)N2CCOCC2)CCCCC1 | 0 | -8 | -1 | 42* | 24 | -3
CC(O)(c1cccc(F)c1)c1nc(/C=C/c2ccccc2)cs1 (stereo unspecified) | 1 | -1 | -3 | -2 | 4 | 0
Cn1cnc([N+](=O)[O-])c1Sc1nc(N)nc2c1ncn2Cc1ccccc1 | 1 | 18 | 6 | -4 | -2 | 1
CCCCCC(=O)Nc1cccc(C2=NOC3(C2)C[C@H](C(N)=O)N(C(=O)c2ccccc2)C3)c1 (stereo partly specified) | 2 | 3 | 13 | 19* | 5 | 3
SMILES | M4 ag | M5 antag | M4 PAM | M5 PAM | M4 antag | CHRM5 agonist
C=C1C[C@H](O)[C@@H]2[C@H](OC(=O)[C@H]2C)[C@H]2[C@H](C)[C@@H](O)C[C@@H]12 | 0 | 12 | 14 | 3 | 5 | 2
COc1ccccc1NC(=O)Cc1nc(=O)[nH]c(=O)[nH]1 | 1 | 10 | 3 | -9 | -10 | 1
CCCCn1c(N)c(N(CC(C)C)C(=O)c2cccc(S(=O)(=O)N3CCCCC3)c2)c(=O)[nH]c1=O | 0 | 8 | 22* | -3 | 5 | 0
Cc1ccccc1N1CCN(CCN2C(=O)CC(=C3c4ccccc4-c4ccccc43)C2=O)CC1 | 1 | -4 | 14 | 6 | -11 | 2
Cc1sc2nc(C3CC3)nc(N3CCN(C(=O)c4ccc(Cl)cc4)CC3)c2c1C | 0 | 10 | 37* | -7 | -24 | -4
O=C(O)CCC(=O)N1N=C(c2ccccc2)CC1c1cccs1 (stereo unspecified) | 0 | 4 | 6 | 7 | -3 | -1
Cc1ccccc1/C=N/NC(=O)Cn1nnc(N)n1 | 1 | -8 | 12 | 7 | -7 | -1
Cc1cc2c(cc1S(=O)(=O)N(C)c1ccccc1)n(C)c(=O)n2C | -2 | 8 | -17 | -4 | 99* | 3
O=S(=O)(CCc1nc2ccccc2[nH]1)c1ccc(Cl)cc1 | 2 | -14 | 23* | 1 | -10 | 1
COc1ccccc1CNC(=O)C1CC(c2ccccc2[N+](=O)[O-])=NO1 (stereo unspecified) | 1 | -6 | 14 | 21* | -6 | 0
COCCNC(=S)N1CCN(c2cccc(C)c2C)CC1 | 16 | 28* | -5 | -17 | 7 | 1
Cc1n(Cc2ccccc2)c2cc([N+](=O)[O-])ccc2[n+]1Cc1ccccc1 | 0 | 9 | 0 | 2 | 2 | -2
CSc1sc(C(=O)NCC2CC2)c2c1S(=O)(=O)N(C)c1ccccc1-2 | 7 | 9 | -9 | -12 | -10 | 3
O=c1c2c(nc3nc(CCc4ccccc4)[nH]n13)CCC2 | -1 | -6 | 7 | 22* | -12 | -4
Cc1cc(NC(=O)NC(=O)c2ccccc2NC(=O)CN)ccc1Oc1ncc(Br)cn1 | 1 | 8 | 6 | -2 | -7 | 5
Cc1ccccc1S(=O)(=O)c1c(C)cc(C)n(C(C)C)c1=O | 0 | -11 | 1 | 22* | -10 | -5
CC(C)n1nc(C(=O)OCC(=O)NCCc2ccc(S(N)(=O)=O)cc2)c2ccccc2c1=O | 0 | 9 | 11 | 9 | 0 | 3

Screens from PubChem.
